Several values for one entry are separate records, joined by “and”; a condition that tells them apart may be missing. Equal values may be shown once.
System: HEK-293T
Assay: Multiplex assay against HEK293T
Assay type: toxicity, cell-based
Details: human, number of replicates 2
How it was run: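 On a CQ1 microscope at 37°C and 5% CO2, live cells were imaged after compound addition. They had been stained at seeding with Hoechst33342, BioTracker Green Microtubule Cytoskeleton Dye, MitoTracker Red and Annexin V Alexa Fluor 680. CellPathfinder machine-learning gating assigned cells to Hoechst high-intensity objects or normal cells, normal cells to healthy, pyknosed or fragmented nuclei, and pyknosed cells to mitotic or apoptotic. Tubulin, mitochondrial-mass and membrane-permeability phenotypes are per cents of healthy-nucleus cells.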

[1] = 12 h, 1 µM, compound concentration 1 uM
[2] = 12 h, 10 µM, compound concentration 10 uM
[3] = 24 h, 1 µM, compound concentration 1 uM
[4] = 24 h, 10 µM, compound concentration 10 uM
[5] = 48 h, 1 µM, compound concentration 1 uM
[6] = 48 h, 10 µM, compound concentration 10 uM

With Cn1cc(-c2ccc(-c3cncc(Cl)c3N3CCC4(CCNC4=O)CC3)cc2)cn1 the “Population Apoptotic (%)” value [1] was 62% and 39%, the “Population Fragmented Nuclei (%)” value [1] was 2% and 4% and the “Population Healthy Nuclei (%)” value [1] was 90% and 84%. For the same molecule, the “Population Hoechst High Intensity Objects (%)” value [1] was 6% and 5%, the “Population Membrane Permeable-Phenotype (%)” value [1] was 5% and 4% and the “Population Mitochondria Different-Phenotype (%)” value [1] was 14% and 18%. For the same molecule, the “Population Mitotic Cells (%)” value [1] was 37% and 60%, the “Population Normal (%)” value [1] was 93% and 94% and the “Population Pyknosed Nuclei (%)” value [1] was 6% and 11%. For the same molecule, the “Population Tubulin-Different-Phenotype (%)” value [1] was 58% and 67%, the “Total Cell Count” value [1] was 574 and 615 and the “Population Apoptotic (%)” value [2] was 41% and 49%. The “Population Fragmented Nuclei (%)” value [2] was 2% and 3%, the “Population Healthy Nuclei (%)” value [2] was 87% and 86% and the “Population Hoechst High Intensity Objects (%)” value [2] was 7%. The “Population Membrane Permeable-Phenotype (%)” value [2] was 5% and 6%, the “Population Mitochondria Different-Phenotype (%)” value [2] was 40% and 35% and the “Population Mitotic Cells (%)” value [2] was 58% and 50%. For the same molecule, the “Population Normal (%)” value [2] was 92%, the “Population Pyknosed Nuclei (%)” value [2] was 10% and the “Population Tubulin-Different-Phenotype (%)” value [2] was 98% and 95%. For the same molecule, the “Total Cell Count” value [2] was 600 and 554, the “Population Apoptotic (%)” value [3] was 36% and 51% and the “Population Fragmented Nuclei (%)” value [3] was 6% and 9%. For the same molecule, the “Population Healthy Nuclei (%)” value [3] was 86% and 85%, the “Population Hoechst High Intensity Objects (%)” value [3] was 9% and 10% and the “Population Membrane Permeable-Phenotype (%)” value [3] was 3%. For the same molecule, the “Population Mitochondria Different-Phenotype (%)” value [3] was 8% and 7%, the “Population Mitotic Cells (%)” value [3] was 63% and 48% and the “Population Normal (%)” value [3] was 90% and 89%. The “Population Pyknosed Nuclei (%)” value [3] was 7% and 5%, the “Population Tubulin-Different-Phenotype (%)” value [3] was 53% and the “Total Cell Count” value [3] was 822 and 828. The “Population Apoptotic (%)” value [4] was 43% and 49%, the “Population Fragmented Nuclei (%)” value [4] was 5% and the “Population Healthy Nuclei (%)” value [4] was 85% and 84%. For the same molecule, the “Population Hoechst High Intensity Objects (%)” value [4] was 5% and 9%, the “Population Membrane Permeable-Phenotype (%)” value [4] was 6% and 5% and the “Population Mitochondria Different-Phenotype (%)” value [4] was 34% and 30%. For the same molecule, the “Population Mitotic Cells (%)” value [4] was 56% and 50%, the “Population Normal (%)” value [4] was 94% and 90% and the “Population Pyknosed Nuclei (%)” value [4] was 9% and 10%. For the same molecule, the “Population Tubulin-Different-Phenotype (%)” value [4] was 95% and 94%, the “Total Cell Count” value [4] was 684 and 624 and the “Population Apoptotic (%)” value [5] was 31% and 36%. The “Population Fragmented Nuclei (%)” value [5] was 16% and 14%, the “Population Healthy Nuclei (%)” value [5] was 80% and 82% and the “Population Hoechst High Intensity Objects (%)” value [5] was 16% and 14%. For the same molecule, the “Population Membrane Permeable-Phenotype (%)” value [5] was 5% and 4%, the “Population Mitochondria Different-Phenotype (%)” value [5] was 2% and the “Population Mitotic Cells (%)” value [5] was 68% and 63%. The “Population Normal (%)” value [5] was 83% and 85%, the “Population Pyknosed Nuclei (%)” value [5] was 2% and 3% and the “Population Tubulin-Different-Phenotype (%)” value [5] was 42% and 49%. For the same molecule, the “Total Cell Count” value [5] was 1341 and 1209, the “Population Apoptotic (%)” value [6] was 55% and 50% and the “Population Fragmented Nuclei (%)” value [6] was 8% and 7%. The “Population Healthy Nuclei (%)” value [6] was 84% and 83%, the “Population Hoechst High Intensity Objects (%)” value [6] was 10% and the “Population Membrane Permeable-Phenotype (%)” value [6] was 8%. The “Population Mitochondria Different-Phenotype (%)” value [6] was 15% and 18%, the “Population Mitotic Cells (%)” value [6] was 45% and 49% and the “Population Normal (%)” value [6] was 89%. For the same molecule, the “Population Pyknosed Nuclei (%)” value [6] was 6% and 8%, the “Population Tubulin-Different-Phenotype (%)” value [6] was 87% and 85% and the “Total Cell Count” value [6] was 1065 and 859.

CC(C)S(=O)(=O)c1ccccc1Nc1nc(N[C@@H]2CCCN(CCCCCCCNC(=O)COc3cccc4c3C(=O)N(C3CCC(=O)NC3=O)C4=O)C2)ncc1Cl (some centres not stated) was tested, and the “Population Apoptotic (%)” value [1] was 72% and 70%, the “Population Fragmented Nuclei (%)” value [1] was 2% and 3% and the “Population Healthy Nuclei (%)” value [1] was 80% and 76%. The “Population Hoechst High Intensity Objects (%)” value [1] was 8% and 16%, the “Population Membrane Permeable-Phenotype (%)” value [1] was 0% and the “Population Mitochondria Different-Phenotype (%)” value [1] was 61% and 50%. For the same molecule, the “Population Mitotic Cells (%)” value [1] was 27% and 29%, the “Population Normal (%)” value [1] was 91% and 83% and the “Population Pyknosed Nuclei (%)” value [1] was 17% and 19%. The “Population Tubulin-Different-Phenotype (%)” value [1] was 75% and 73%, the “Total Cell Count” value [1] was 378 and 397 and the “Population Apoptotic (%)” value [2] was 48% and 67%. The “Population Fragmented Nuclei (%)” value [2] was 4% and 5%, the “Population Healthy Nuclei (%)” value [2] was 63% and 65% and the “Population Hoechst High Intensity Objects (%)” value [2] was 18% and 15%. The “Population Membrane Permeable-Phenotype (%)” value [2] was 6%, the “Population Mitochondria Different-Phenotype (%)” value [2] was 70% and the “Population Mitotic Cells (%)” value [2] was 51% and 32%. For the same molecule, the “Population Normal (%)” value [2] was 81% and 84%, the “Population Pyknosed Nuclei (%)” value [2] was 31% and 29% and the “Population Tubulin-Different-Phenotype (%)” value [2] was 48% and 66%. The “Total Cell Count” value [2] was 366 and 343, the “Population Apoptotic (%)” value [3] was 65% and 76% and the “Population Fragmented Nuclei (%)” value [3] was 3% and 5%. The “Population Healthy Nuclei (%)” value [3] was 82% and 79%, the “Population Hoechst High Intensity Objects (%)” value [3] was 12% and 14% and the “Population Membrane Permeable-Phenotype (%)” value [3] was 1%. For the same molecule, the “Population Mitochondria Different-Phenotype (%)” value [3] was 65% and 63%, the “Population Mitotic Cells (%)” value [3] was 34% and 23% and the “Population Normal (%)” value [3] was 87% and 85%. The “Population Pyknosed Nuclei (%)” value [3] was 14% and 15%, the “Population Tubulin-Different-Phenotype (%)” value [3] was 69% and 67% and the “Total Cell Count” value [3] was 385 and 384. For the same molecule, the “Population Apoptotic (%)” value [4] was 79% and 70%, the “Population Fragmented Nuclei (%)” value [4] was 6% and 3% and the “Population Healthy Nuclei (%)” value [4] was 65% and 61%. For the same molecule, the “Population Hoechst High Intensity Objects (%)” value [4] was 19%, the “Population Membrane Permeable-Phenotype (%)” value [4] was 1% and 2% and the “Population Mitochondria Different-Phenotype (%)” value [4] was 81% and 87%. The “Population Mitotic Cells (%)” value [4] was 20% and 30%, the “Population Normal (%)” value [4] was 80% and the “Population Pyknosed Nuclei (%)” value [4] was 28% and 34%. For the same molecule, the “Population Tubulin-Different-Phenotype (%)” value [4] was 85% and 93%, the “Total Cell Count” value [4] was 341 and 356 and the “Population Apoptotic (%)” value [5] was 78% and 74%. For the same molecule, the “Population Fragmented Nuclei (%)” value [5] was 3%, the “Population Healthy Nuclei (%)” value [5] was 84% and 83% and the “Population Hoechst High Intensity Objects (%)” value [5] was 12% and 14%. The “Population Membrane Permeable-Phenotype (%)” value [5] was 0% and 1%, the “Population Mitochondria Different-Phenotype (%)” value [5] was 66% and 57% and the “Population Mitotic Cells (%)” value [5] was 21% and 25%. The “Population Normal (%)” value [5] was 87% and 85%, the “Population Pyknosed Nuclei (%)” value [5] was 11% and 13% and the “Population Tubulin-Different-Phenotype (%)” value [5] was 66% and 57%. The “Total Cell Count” value [5] was 316 and 306, the “Population Apoptotic (%)” value [6] was 78% and 74% and the “Population Fragmented Nuclei (%)” value [6] was 6% and 5%. The “Population Healthy Nuclei (%)” value [6] was 70% and 63%, the “Population Hoechst High Intensity Objects (%)” value [6] was 18% and 20% and the “Population Membrane Permeable-Phenotype (%)” value [6] was 2% and 1%. The “Population Mitochondria Different-Phenotype (%)” value [6] was 73% and 79%, the “Population Mitotic Cells (%)” value [6] was 21% and 25% and the “Population Normal (%)” value [6] was 81% and 79%. For the same molecule, the “Population Pyknosed Nuclei (%)” value [6] was 23% and 31%, the “Population Tubulin-Different-Phenotype (%)” value [6] was 66% and 77% and the “Total Cell Count” value [6] was 296 and 313.

— ChEMBL document CHEMBL5303300, “EUbOPEN Chemogenomics Library - Multiplex” (2023)
